{"source": "ChEMBL document CHEMBL4376891", "about": "“Benzenesulfonamide Derivatives as Calcium/Calmodulin-Dependent Protein Kinase Inhibitors and Antiviral Agents against Dengue and Zika Virus Infections” (J Med Chem, 2020)", "key": {"dengue virus type 2 [1]": {"system": "dengue virus type 2", "assay": "Antiviral activity against DENV-2 NGC-N infected in Stat1-/- mouse assessed as time delay in mouse mortality at 2 mg/kg/day, po dosed immediately following viral infection followed by daily dosing for 6 days (reference value: 9 days)", "type": "functional"}, "dengue virus type 2 [2]": {"system": "dengue virus type 2", "assay": "Antiviral activity against DENV-2 NGC-N infected in Stat1-/- mouse assessed as overall mouse survival at 8 mg/kg, po dosed immediately following viral infection followed by daily dosing for 6 days (reference value: 0%)", "type": "functional", "conditions": "144 h"}, "Zika virus [3]": {"system": "Zika virus", "assay": "Antiviral activity against Zika virus infected in human BE(2)-C cells assessed as NS3 protein expression at 6.25 uM treated during 3 to 24 hrs post infection by Western blot analysis (reference value: 100%)", "type": "functional", "in_short": "(§1)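 Time-of-addition design: BE(2)C cells were infected with DENV-2 or ZIKV at MOI 1. Compound at 3.125 or 6.25 μM was present either during adsorption (0–3 hpi) or afterward (3–24 hpi). Viral protein was immunoblotted against actin, with the ratio as % of the solvent control.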"}, "Zika virus [4]": {"system": "Zika virus", "assay": "Antiviral activity against Zika virus infected in human BE(2)-C cells assessed as NS3 protein expression at 6.25 uM treated during 0 to 3 hrs post infection by Western blot analysis (reference value: 100%)", "type": "functional", "in_short": "as §1"}, "BE(2)-C": {"system": "BE(2)-C", "assay": "Cytotoxicity against human BE(2)-C cells assessed as reduction in cell proliferation up to 12.5 uM incubated overnight by XTT assay relative to control", "type": "cell-based", "in_short": "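BE(2)C cells (RPMI 1640, 10% FBS) exposed overnight to compound at concentrations up to 12.5 μM; XTT (proliferation) or LDH release (cytotoxicity) read by absorbance at 490 nm. Values normalized to solvent control (%), mean ± SD of 3 independent experiments.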"}, "dengue virus type 2 [5]": {"system": "dengue virus type 2", "assay": "Antiviral activity against Dengue virus 2 infected in human BE(2)-C cells assessed as NS3 protein expression at 3.125 uM incubated for 48 hrs by Western blot analysis (reference value: 100%)", "type": "functional", "in_short": "(§2)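 BE(2)C neuroblastoma cells in RPMI 1640 with 10% FBS were infected with DENV-2 PL046 at MOI 0.1 for 48 h, without or with compound at increasing concentrations. NS3 was immunoblotted with actin as loading control. The NS3:actin densitometry ratio was expressed as % of the DMSO control. Mean ± SD of 3 independent experiments.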"}, "dengue virus type 2 [6]": {"system": "dengue virus type 2", "assay": "Antiviral activity against Dengue virus 2 infected in human BE(2)-C cells assessed as NS3 protein expression at 12.5 uM incubated for 48 hrs by Western blot analysis (reference value: 100%)", "type": "functional", "in_short": "as §2"}, "dengue virus type 2 [7]": {"system": "dengue virus type 2", "assay": "Antiviral activity against Dengue virus 2 infected in human HMC3 cells assessed as reduction in NS3 protein expression at 1.56 to 12.5 uM incubated for 24 hrs by immunofluorescence microscopy", "type": "functional, organism-based"}, "Zika virus [8]": {"system": "Zika virus", "assay": "Antiviral activity against Zika virus infected in human HMC3 cells assessed as reduction in NS3 protein expression at 1.56 to 12.5 uM incubated for 24 hrs by immunofluorescence microscopy", "type": "functional, organism-based"}, "Sindbis virus": {"system": "Sindbis virus", "assay": "Antiviral activity of eGFP-fused Sindbis virus infected in human HMC3 cells at 0.781 to 12.5 uM incubated for 24 hrs by immunofluorescence microscopy", "type": "functional, organism-based"}, "Zika virus [9]": {"system": "Zika virus", "assay": "Antiviral activity against Zika virus infected in human BE(2)-C cells assessed as NS3 protein expression at 0.39 uM incubated for 48 hrs by Western blot analysis (reference value: 100%)", "type": "functional", "in_short": "(§3)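 BE(2)C cells were infected with ZIKV PRVABC59 at MOI 0.1 for 48 h, with or without compound at increasing concentrations. Viral protein was immunoblotted with actin as loading control. The band-density ratio was given as % of the solvent control. Mean ± SD, 3 independent experiments.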"}, "Zika virus [10]": {"system": "Zika virus", "assay": "Antiviral activity against Zika virus infected in human BE(2)-C cells assessed as NS3 protein expression at 0.78 uM incubated for 48 hrs by Western blot analysis (reference value: 100%)", "type": "functional", "in_short": "as §3"}, "Zika virus [11]": {"system": "Zika virus", "assay": "Antiviral activity against Zika virus infected in human BE(2)-C cells assessed as NS3 protein expression at 6.25 uM incubated for 48 hrs by Western blot analysis (reference value: 100%)", "type": "functional", "in_short": "as §3"}, "Zika virus [12]": {"system": "Zika virus", "assay": "Antiviral activity against Zika virus infected in human BE(2)-C cells assessed as reduction in NS3 protein expression at 3.125 to 6.25 uM treated during 3 to 24 hrs post infection by Western blot analysis", "type": "functional, organism-based", "in_short": "as §1"}, "Zika virus [13]": {"system": "Zika virus", "assay": "Antiviral activity against Zika virus infected in human BE(2)-C cells assessed as reduction in viral entry at 3.125 to 6.25 uM incubated for 90 mins by plaque-forming assay", "type": "functional, organism-based", "in_short": "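Virus entry: BE(2)C cells were incubated with DENV-2 or ZIKV for 90 min at 4 °C and washed cold. Cells were then treated with 3.125 or 6.25 μM compound at 37 °C for 1 h. Non-internalized virus was inactivated with 0.1 M glycine, pH 3, for 5 min. Cells were lysed by needle passage, and internalized virus was titrated by plaque assay. Mean ± SD, n = 3.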"}, "dengue virus type 2 [14]": {"system": "dengue virus type 2", "assay": "Antiviral activity against Dengue virus 2 infected in human BE(2)-C cells assessed as suppression of viral-induced CaMKIIalpha activation at 3.125 uM incubated for 4 hrs by confocal microscopy", "type": "functional, organism-based"}, "dengue virus type 2 [15]": {"system": "dengue virus type 2", "assay": "Antiviral activity against DENV-2 NGC-N infected in Stat1-/- mouse assessed as improvement in mouse survival by measuring median survival time at 4 mg/kg, po dosed 8 hrs after infection and ending at day 6 after infection (8 hrs delay) (reference value: 10 days)", "type": "functional"}, "dengue virus type 2 [16]": {"system": "dengue virus type 2", "assay": "Antiviral activity against Dengue virus 2 infected in human BE(2)-C cells assessed as NS3 protein expression at 3.125 uM treated during 0 to 3 hrs post infection by Western blot analysis (reference value: 100%)", "type": "functional", "in_short": "as §1"}, "dengue virus type 2 [17]": {"system": "dengue virus type 2", "assay": "Antiviral activity against fluorescently labeled Dengue virus 2 infected in human BE(2)-C cells at 3.125 uM by confocal microscopy", "type": "functional, organism-based", "in_short": "(§4)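 DENV-2 or ZIKV was concentrated and labeled with atto-647N dye. BE(2)C cells were pretreated with solvent or 3.125 µM, then incubated at 37 °C with labeled DENV-2 for 30 min or ZIKV for 60 min. Cells were fixed in 4% paraformaldehyde, membranes stained with WGA-488, and intracellular virus signal imaged by confocal microscopy.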"}, "Zika virus [18]": {"system": "Zika virus", "assay": "Antiviral activity against fluorescently labeled Zika virus infected in human BE(2)-C cells at 3.125 uM by confocal microscopy", "type": "functional, organism-based", "in_short": "as §4"}, "dengue virus type 2 [19]": {"system": "dengue virus type 2", "assay": "Antiviral activity against Dengue virus 2 infected in human BE(2)-C cells transfected with shCaMKIIalpha assessed as NS3 protein expression at 6.25 uM incubated for 48 hrs by Western blot analysis (reference value: 100%)", "type": "functional"}, "Zika virus [20]": {"system": "Zika virus", "assay": "Antiviral activity against Zika virus infected in human BE(2)-C cells transfected with shLacZ assessed as NS3 protein expression at 6.25 uM incubated for 48 hrs by Western blot analysis (reference value: 100%)", "type": "functional"}, "Zika virus [21]": {"system": "Zika virus", "assay": "Antiviral activity against Zika virus infected in human BE(2)-C cells transfected with shCaMKIIalpha assessed as NS3 protein expression at 6.25 uM incubated for 48 hrs by Western blot analysis (reference value: 100%)", "type": "functional"}, "dengue virus type 2 [22]": {"system": "dengue virus type 2", "conditions": "3.125 to 6.25 uM"}, "Zika virus [23]": {"system": "Zika virus", "conditions": "3.125 to 6.25 uM"}}, "note": "The source made the active and inactive calls. The calls are words filed in the database; no cut-off is given here.", "data": [{"smiles": "COc1ccc(S(=O)(=O)N(CCCC(=O)C2CCCCCC2)c2ccccc2)cc1", "values": [{"measurement": "Time", "setting": "dengue virus type 2 [1]", "value": 15, "unit": "days"}, {"measurement": "survival at 8 mg/kg", "setting": "dengue virus type 2 [2]", "value": 60, "unit": "%"}, {"measurement": "Activity", "setting": "Zika virus [3]", "value": 79.5, "unit": "%"}, {"measurement": "Activity", "setting": "Zika virus [4]", "value": 20.1, "unit": "%"}, {"measurement": "Activity", "setting": "BE(2)-C", "value": "Non-Toxic"}, {"measurement": "Activity", "setting": "dengue virus type 2 [5]", "value": 54.5, "unit": "%"}, {"measurement": "Activity", "setting": "dengue virus type 2 [6]", "value": 5.1, "unit": "%"}, {"measurement": "Activity", "setting": "dengue virus type 2 [7]", "value": "Active"}, {"measurement": "Activity", "setting": "Zika virus [8]", "value": "Active"}, {"measurement": "Activity", "setting": "Sindbis virus", "value": "Active"}, {"measurement": "Activity", "setting": "Zika virus [9]", "value": 97.7, "unit": "%"}, {"measurement": "Activity", "setting": "Zika virus [10]", "value": 89.6, "unit": "%"}, {"measurement": "Activity", "setting": "Zika virus [11]", "value": 4.1, "unit": "%"}, {"measurement": "Activity", "setting": "Zika virus [12]", "value": "inactive"}, {"measurement": "Activity", "setting": "Zika virus [13]", "value": "Dose-dependent effect"}, {"measurement": "Activity", "setting": "dengue virus type 2 [14]", "value": "Active"}, {"measurement": "MST", "setting": "dengue virus type 2 [15]", "value": 22, "unit": "days"}, {"measurement": "Activity", "setting": "dengue virus type 2 [16]", "value": 72.5, "unit": "%"}, {"measurement": "Activity", "setting": "dengue virus type 2 [17]", "value": "Active"}, {"measurement": "Activity", "setting": "Zika virus [18]", "value": "Active"}, {"measurement": "Activity", "setting": "dengue virus type 2 [19]", "value": 75.4, "unit": "%"}, {"measurement": "Activity", "setting": "Zika virus [20]", "value": 25.9, "unit": "%"}, {"measurement": "Activity", "setting": "Zika virus [21]", "value": 89.1, "unit": "%"}, {"measurement": "inhibition", "setting": "dengue virus type 2 [22]", "value": "inactive"}, {"measurement": "inhibition", "setting": "Zika virus [23]", "value": "inactive"}]}]}
